Laboratory results reported in ChEMBL document CHEMBL1126974, “The effect of NMeTyr5 substitution in luteinizing hormone-releasing hormone antagonists” (J Med Chem, 1993).
In brackets after ≈: the same amount, converted by molar mass. Non-standard residues stand in square brackets, D forms with d. Residues, ends and D or L forms follow the SMILES beside them. *: point of attachment. dNva(5-oxo-5-(4-MeOPh)) = COc1ccc(C(=O)CC[C@@H](N)C(=O)O)cc1; dPhe(4-Cl) = N[C@H](Cc1ccc(Cl)cc1)C(=O)O; d2Nal = N[C@H](Cc1ccc2ccccc2c1)C(=O)O; Lys(iPr) = CC(C)NCCCC[C@H](N)C(=O)O; NMeY = CN[C@@H](Cc1ccc(O)cc1)C(=O)O; dBta = N[C@H](Cc1csc2ccccc12)C(=O)O; dCit = NC(=O)NCCC[C@@H](N)C(=O)O; d3Pal = N[C@H](Cc1cccnc1)C(=O)O; Nicotinoyl = O=C(c1cccnc1)*

How the values were obtained:
[1] = molecular target: T1, Gonadotropin-releasing hormone receptor (Rattus norvegicus, UniProt P30969); experiment: The negative logarithm of the concentration of antagonist that inhibits 50% of the binding of 125 I-labeled leuprolide to the rat pituitary LHRH receptor
T1 sequence (P30969 whole entry): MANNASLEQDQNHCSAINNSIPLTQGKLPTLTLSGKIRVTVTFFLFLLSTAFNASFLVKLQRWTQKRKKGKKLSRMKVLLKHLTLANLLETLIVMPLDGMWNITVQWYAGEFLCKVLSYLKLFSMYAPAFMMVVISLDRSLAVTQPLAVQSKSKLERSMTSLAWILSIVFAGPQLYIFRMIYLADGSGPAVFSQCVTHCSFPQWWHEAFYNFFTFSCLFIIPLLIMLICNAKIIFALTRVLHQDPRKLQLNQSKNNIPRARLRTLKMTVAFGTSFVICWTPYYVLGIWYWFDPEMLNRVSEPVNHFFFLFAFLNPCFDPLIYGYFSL
Procedure, shortened: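 Competition binding to rat pituitary LHRH receptor with 125I-labeled leuprolide as radioligand; compounds dissolved in 10 mmol Tris buffer pH 7.4. Concentration inhibiting 50% of tracer binding determined and expressed as its negative logarithm (pKi). TFA salts unless indicated.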

[2] = Solubility was determined in 5% dextrose, pH 4.5; type: physicochemical
Procedure, shortened: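 Solubility measured in 5% dextrose at pH 4.5, reported in mg/mL; some peptides measured as TFA salts, others as acetate salts.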

Rattus norvegicus [3] = organism: Rattus norvegicus; experiment: The negative logarithm of the concentration of the antagonist that requires 2-fold higher concentration of the agonist to release LH from cultured rat pituitary cells; type: functional, cell-based; conditions: Pituitary gland cell, read-out: pA2 (converted)
Procedure, shortened: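 Cultured rat pituitary cells stimulated with LHRH agonist in presence of antagonist dissolved in 10 mmol Tris buffer pH 7.4; LH release measured. pA2 taken as negative log of antagonist concentration requiring 2-fold higher agonist concentration for LH release.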

Rattus norvegicus [4] = organism: Rattus norvegicus; experiment: Effective dose of the antagonist that gives 50% of the maximal release of histamine from rat peritoneal mast cells; type: functional; conditions: read-out: ED50 (the source's name)
Procedure, shortened: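 Mast cells from rat peritoneum; compounds dissolved in 5.6 mM glucose, 0.1% BSA in Dulbecco phosphate-buffered saline pH 7.4. Released histamine quantified by RIA kit; value is dose giving 50% of maximal histamine release, in µg/mL. Tested as TFA salts unless indicated.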

SMILES	Ki [1] [nM]	solubility [2] [µg/mL]	Kb (Rattus norvegicus [3]) [nM]	EC50 (Rattus norvegicus [4]) [µg/mL]
CC(=O)N[C@H](Cc1ccc(Cl)cc1)C(=O)N[C@H](Cc1ccc(Cl)cc1)C(=O)N[C@H](Cc1csc2ccccc12)C(=O)N[C@@H](CO)C(=O)N[C@@H](Cc1ccc(O)cc1)C(=O)N[C@H](CCCCN)C(=O)N[C@@H](CC(C)C)C(=O)N[C@@H](CCCN=C(N)N)C(=O)N1CCC[C@H]1C(=O)N[C@H](C)C(N)=O [listing 1 of 2 here]	0.0331	< 100	0.00646	–
CC(=O)N[C@H](Cc1ccc(Cl)cc1)C(=O)N[C@H](Cc1ccc(Cl)cc1)C(=O)N[C@H](Cc1csc2ccccc12)C(=O)N[C@@H](CO)C(=O)N[C@@H](Cc1ccc(O)cc1)C(=O)N[C@H](CCCCN)C(=O)N[C@@H](CC(C)C)C(=O)N[C@@H](CCCN=C(N)N)C(=O)N1CCC[C@H]1C(=O)N[C@H](C)C(N)=O [listing 2 of 2 here]	–	–	–	0.62 (≈ 0.43 µM)
CC(=O)N[C@H](Cc1ccc2ccccc2c1)C(=O)N[C@H](Cc1ccc(Cl)cc1)C(=O)N[C@H](Cc1cccnc1)C(=O)N[C@@H](CO)C(=O)N(C)[C@@H](Cc1ccc(O)cc1)C(=O)N[C@H](CCCNC(N)=O)C(=O)N[C@@H](CC(C)C)C(=O)N[C@@H](CCCN=C(N)N)C(=O)N1CCC[C@H]1C(=O)N[C@H](C)C(N)=O [listing 1 of 2 here]	0.0135	12000 (≈ 8300 µM)	0.0158	–
CC(=O)N[C@H](Cc1ccc2ccccc2c1)C(=O)N[C@H](Cc1ccc(Cl)cc1)C(=O)N[C@H](Cc1cccnc1)C(=O)N[C@@H](CO)C(=O)N(C)[C@@H](Cc1ccc(O)cc1)C(=O)N[C@H](CCCNC(N)=O)C(=O)N[C@@H](CC(C)C)C(=O)N[C@@H](CCCN=C(N)N)C(=O)N1CCC[C@H]1C(=O)N[C@H](C)C(N)=O [listing 2 of 2 here]	–	–	–	1.65 (≈ 1.14 µM)
CC(=O)N[C@H](Cc1ccc2ccccc2c1)C(=O)N[C@H](Cc1ccc(Cl)cc1)C(=O)N[C@H](Cc1cccnc1)C(=O)N[C@@H](CO)C(=O)N[C@@H](CCCCNC(=O)c1cccnc1)C(=O)N[C@H](CCCCNC(=O)c1cccnc1)C(=O)N[C@@H](CC(C)C)C(=O)N[C@@H](CCCCNC(C)C)C(=O)N1CCC[C@H]1C(=O)N[C@H](C)C(N)=O (Ac-[d2Nal][dPhe(4-Cl)][d3Pal]SK(Nicotinoyl)[dK](Nicotinoyl)L[Lys(iPr)]P[dA]-NH2) [listing 1 of 2 here]	0.0617	1100 (≈ 691 µM)	0.0234	–
CC(=O)N[C@H](Cc1ccc2ccccc2c1)C(=O)N[C@H](Cc1ccc(Cl)cc1)C(=O)N[C@H](Cc1cccnc1)C(=O)N[C@@H](CO)C(=O)N[C@@H](CCCCNC(=O)c1cccnc1)C(=O)N[C@H](CCCCNC(=O)c1cccnc1)C(=O)N[C@@H](CC(C)C)C(=O)N[C@@H](CCCCNC(C)C)C(=O)N1CCC[C@H]1C(=O)N[C@H](C)C(N)=O (Ac-[d2Nal][dPhe(4-Cl)][d3Pal]SK(Nicotinoyl)[dK](Nicotinoyl)L[Lys(iPr)]P[dA]-NH2) [listing 2 of 2 here]	–	–	–	261 (≈ 164 µM)
COc1ccc(C(=O)CC[C@@H](NC(=O)[C@H](CCCN=C(N)N)NC(=O)[C@H](CO)NC(=O)[C@@H](Cc2cccnc2)NC(=O)[C@@H](Cc2ccc(Cl)cc2)NC(=O)[C@@H](Cc2ccc3ccccc3c2)NC(C)=O)C(=O)N[C@@H](CC(C)C)C(=O)N[C@@H](CCCN=C(N)N)C(=O)N2CCC[C@H]2C(=O)N[C@H](C)C(N)=O)cc1 (Ac-[d2Nal][dPhe(4-Cl)][d3Pal]SR[dNva(5-oxo-5-(4-MeOPh))]LRP[dA]-NH2) [listing 1 of 2 here]	0.0525	–	0.00871	–
COc1ccc(C(=O)CC[C@@H](NC(=O)[C@H](CCCN=C(N)N)NC(=O)[C@H](CO)NC(=O)[C@@H](Cc2cccnc2)NC(=O)[C@@H](Cc2ccc(Cl)cc2)NC(=O)[C@@H](Cc2ccc3ccccc3c2)NC(C)=O)C(=O)N[C@@H](CC(C)C)C(=O)N[C@@H](CCCN=C(N)N)C(=O)N2CCC[C@H]2C(=O)N[C@H](C)C(N)=O)cc1 (Ac-[d2Nal][dPhe(4-Cl)][d3Pal]SR[dNva(5-oxo-5-(4-MeOPh))]LRP[dA]-NH2) [listing 2 of 2 here]	–	–	–	1.11 (≈ 0.747 µM)
CC(=O)N[C@H](Cc1ccc2ccccc2c1)C(=O)N[C@H](Cc1ccc(Cl)cc1)C(=O)N[C@H](Cc1cccnc1)C(=O)N[C@@H](CO)C(=O)N[C@@H](Cc1ccc(O)cc1)C(=O)N[C@H](CCCNC(N)=O)C(=O)N[C@@H](CC(C)C)C(=O)N[C@@H](CCCN=C(N)N)C(=O)N1CCC[C@H]1C(=O)N[C@H](C)C(N)=O (Ac-[d2Nal][dPhe(4-Cl)][d3Pal]SY[dCit]LRP[dA]-NH2) [listing 1 of 2 here]	–	–	0.0355	–
CC(=O)N[C@H](Cc1ccc2ccccc2c1)C(=O)N[C@H](Cc1ccc(Cl)cc1)C(=O)N[C@H](Cc1cccnc1)C(=O)N[C@@H](CO)C(=O)N[C@@H](Cc1ccc(O)cc1)C(=O)N[C@H](CCCNC(N)=O)C(=O)N[C@@H](CC(C)C)C(=O)N[C@@H](CCCNC(=N)N)C(=O)N1CCC[C@H]1C(=O)N[C@H](C)C(N)=O (Ac-[d2Nal][dPhe(4-Cl)][d3Pal]SY[dCit]LRP[dA]-NH2)	0.117	< 1000	–	–
CC(=O)N[C@H](Cc1ccc2ccccc2c1)C(=O)N[C@H](Cc1ccc(Cl)cc1)C(=O)N[C@H](Cc1cccnc1)C(=O)N[C@@H](CO)C(=O)N[C@@H](Cc1ccc(O)cc1)C(=O)N[C@H](CCCNC(N)=O)C(=O)N[C@@H](CC(C)C)C(=O)N[C@@H](CCCN=C(N)N)C(=O)N1CCC[C@H]1C(=O)N[C@H](C)C(N)=O (Ac-[d2Nal][dPhe(4-Cl)][d3Pal]SY[dCit]LRP[dA]-NH2) [listing 2 of 2 here]	–	–	–	1.11 (≈ 0.776 µM)
CC(=O)N[C@H](Cc1ccc2ccccc2c1)C(=O)N[C@H](Cc1ccc(Cl)cc1)C(=O)N[C@H](Cc1cccnc1)C(=O)N[C@@H](CO)C(=O)N(C)[C@@H](Cc1ccc(O)cc1)C(=O)N[C@H](CCCCNC(=O)c1cccnc1)C(=O)N[C@@H](CC(C)C)C(=O)N[C@@H](CCCCNC(C)C)C(=O)N1CCC[C@H]1C(=O)N[C@H](C)C(N)=O (Ac-[d2Nal][dPhe(4-Cl)][d3Pal]S[NMeY][dK](Nicotinoyl)L[Lys(iPr)]P[dA]-NH2) [listing 1 of 2 here]	–	> 20000	0.00589	–
CC(=O)N[C@H](Cc1ccc2ccccc2c1)C(=O)N[C@H](Cc1ccc(Cl)cc1)C(=O)N[C@H](Cc1cccnc1)C(=O)N[C@@H](CO)C(=O)N(C)[C@@H](Cc1ccc(O)cc1)C(=O)N[C@H](CCCCNC(=O)c1cccnc1)C(=O)N[C@@H](CC(C)C)C(=O)N[C@@H](CCCCNC(C)C)C(=O)N1CCC[C@H]1C(=O)N[C@H](C)C(N)=O (Ac-[d2Nal][dPhe(4-Cl)][d3Pal]S[NMeY][dK](Nicotinoyl)L[Lys(iPr)]P[dA]-NH2) [listing 2 of 2 here]	–	–	–	10 (≈ 6.51 µM)
CC(=O)N[C@H](Cc1ccc(Cl)cc1)C(=O)N[C@H](Cc1ccc(Cl)cc1)C(=O)N[C@H](Cc1csc2ccccc12)C(=O)N[C@@H](CO)C(=O)N(C)[C@@H](Cc1ccc(O)cc1)C(=O)N[C@H](CCCCN)C(=O)N[C@@H](CC(C)C)C(=O)N[C@@H](CCCN=C(N)N)C(=O)N1CCC[C@H]1C(=O)N[C@H](C)C(N)=O (Ac-[dPhe(4-Cl)][dPhe(4-Cl)][dBta]S[NMeY][dK]LRP[dA]-NH2) [listing 1 of 2 here]	0.0234	> 25000	0.00501	–
CC(=O)N[C@H](Cc1ccc(Cl)cc1)C(=O)N[C@H](Cc1ccc(Cl)cc1)C(=O)N[C@H](Cc1csc2ccccc12)C(=O)N[C@@H](CO)C(=O)N(C)[C@@H](Cc1ccc(O)cc1)C(=O)N[C@H](CCCCN)C(=O)N[C@@H](CC(C)C)C(=O)N[C@@H](CCCN=C(N)N)C(=O)N1CCC[C@H]1C(=O)N[C@H](C)C(N)=O (Ac-[dPhe(4-Cl)][dPhe(4-Cl)][dBta]S[NMeY][dK]LRP[dA]-NH2) [listing 2 of 2 here]	–	–	–	< 0.5
